Assay results published in PubChem BioAssay.
Records with an inconclusive call do not appear.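 The calls were made as follows, unless noted: active = viability at or below 27.92% in each of two runs, the all-compound median minus 4 SD; inconclusive = no clear call, values can overlap the other calls; inactive = the rest.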

How the values were obtained:
[1] = OD615 S. cerevisiae growth inhibition, permissive medium, pilot counter-assay, permissive growth control for S. cerevisiae lifespan shortening project (AID 705;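 active = growth inhibition above 25% in both replicates, a cutoff set 3 SD above the mean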); conditions: OD615, 24 h, at 10 µM, stronger effect = higher value
Method in brief: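 System: Engineered DeaD yeast | Buffer or medium: SC raffinose/galactose permissive medium | Incubation: Cells pre-grown 4 h, then 24 h compound exposure, 30 °C humidified | Measured by: Absorbance (optical density) at 615 nm | Read-out: Reduction in yeast growth (OD615)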

[2] = Restrictive medium S. cerevisiae growth inhibition, OD615, pilot screen of yeast lifespan reduction project, restrictive growth control (AID 706;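 active = growth inhibition above a set limit, 3 SD over mean compound inhibition, in both replicates, cut at about 43% in these data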;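 also: modified DeaD lifespan yeast strain shifted to restrictive glucose medium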); conditions: OD615, 48 h, at 10 µM, stronger effect = higher value
Method in brief: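 Material: modified S. cerevisiae; Medium: glucose-based CSMM-D restrictive medium; Compound dosing: one concentration, 10 µM final, 0.25% DMSO; Incubation: 48 h compound exposure at 30 °C; Measured by: OD615.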

[3] = viability gain of MRP-1-high H69AR cells under doxorubicin, pilot screen, MRP-1 activator project, CellTiter-Glo, duplicate (AID 807;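 active = viability increase at or above a cutoff of the median across tested compounds plus 3 SD, cut at about 8.5% in these data, passing the limit was not always enough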;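 also: compound pretreatment 18-22 h then 72 h combined with doxorubicin; 0% = doxorubicin alone and 100% = vehicle without doxorubicin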); conditions: H69AR viability with doxorubicin, CellTiter-Glo luminescence; at 10 µM; stronger effect = higher value
[4] = growth suppression of beta-catenin knockout HCT116, pilot screen, human colon tumor cells (AID 823;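 active = cell viability at or below a set limit in both duplicate runs, the limit being the all-compound median minus 4 SD, cut at about 23% in these data, passing the limit was not always enough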;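 also: 0% = wells killed by 20 µM Hyamine and 100% = untreated DMSO cell wells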); conditions: CellTiter-Glo, 60 h, at 10 µM, stronger effect = lower value
[5] = growth suppression of PTEN-deleted HCT116, pilot screen, cell-based, HCT116 clonal line, CellTiter-Glo (AID 824); conditions: 60 h, at 10 µM, stronger effect = lower value;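 also: 0% = 20 µM Hyamine control and 100% = vehicle cell control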
[6] = inhibitors of the yeast RAM network, pilot screen, dse1pr::URA3 reporter, 5-FOA selection (AID 869;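 active = inhibition over a set limit, the all-compound mean plus 3 SD, in both replicate runs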;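 also: 0% = DMSO wells with no growth and 100% = 10 µM 1-NA-PP1 with full growth; RAM network block rescues cells from 5-FOA so hits raise OD615 growth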); conditions: S. cerevisiae dse1pr::URA3 5-FOA growth, OD615, 2 d; at 10 µM; stronger effect = higher value; strain carries analog-sensitive mutant Cbk1 kinase
[7] = RAM signaling pathway blockade in yeast – S. cerevisiae, Pdr1DBD-CYC8 efflux-inhibited sensitized strain, primary screen (AID 1298;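 active = RAM network inhibition above 8.4% in each of two replicates, 3 SD over the compound average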;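 also: 0% = DMSO untreated cells without growth and 100% = 10 µM 1-NA-PP1 full growth; higher means more yeast growth rescued from 5-FOA killing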); conditions: S. cerevisiae cbk1-as DSE1-URA3 strain, 5-FOA growth OD615, 2 d; at 50 µM; stronger effect = higher value

CC(C)(C)C1CCc2c(sc(NC(=O)c3cc(C4CC4)on3)c2C#N)C1 (configuration not stated)
inactive: growth inhibition [1] -2.48% | growth inhibition [2] -5.6% | viability increase [3] -1.27% | viability [4] 96.8% | viability [5] 90.5% | inhibition [6] 3.56% | RAM network inhibition [7] 2.83%

C=CCNC(=O)COc1ccc(Br)cc1Cl
inactive: growth inhibition [1] -15.7% | growth inhibition [2] -6.88% | viability increase [3] 1.27% | viability [4] 99% | viability [5] 91.2% | inhibition [6] 1.36% | RAM network inhibition [7] 9.74%

COc1ccc(S(=O)(=O)Cc2ccc(C(=O)NCc3cccs3)o2)cc1
inactive: growth inhibition [1] -2.92% | growth inhibition [2] -21.2% | viability increase [3] -4.71% | viability [4] 94.7% | viability [5] 87.1% | inhibition [6] 1.21% | RAM network inhibition [7] 3.04%

CCOC(=O)N1CCN(C(=O)c2ccccc2Oc2ccccc2)CC1
inactive: growth inhibition [1] -5.57% | growth inhibition [2] 0.11% | viability increase [3] -1.94% | viability [4] 91% | viability [5] 93.3% | inhibition [6] -0.56% | RAM network inhibition [7] 0.52%

CCC(=O)N=c1sc2c(OC)ccc(OC)c2n1C
inactive: growth inhibition [1] -7.02% | growth inhibition [2] -7.99% | viability increase [3] -4.85% | viability [4] 92.4% | viability [5] 91.2% | inhibition [6] 1.68% | RAM network inhibition [7] 2.04%

O=C(CNC(=O)c1ccccc1F)NC1CC1
inactive: growth inhibition [1] -8.56% | growth inhibition [2] -2.84% | viability increase [3] -2.87% | viability [4] 99.3% | viability [5] 96.4% | inhibition [6] 0.76% | RAM network inhibition [7] 6.17%

CC(C)NC(=O)C1CCCN(c2nnc(-n3cccc3)s2)C1 (configuration not stated)
inactive: growth inhibition [1] -0.35% | growth inhibition [2] 14.8% | viability increase [3] -3.11% | viability [4] 108% | viability [5] 97.6% | inhibition [6] -0.455% | RAM network inhibition [7] 0.02%

Cn1nc(-c2ccc(Cl)cc2)c2cc(C(=O)NCC3CCCO3)sc21 (configuration not stated)
inactive: growth inhibition [1] 1.54% | growth inhibition [2] 17.7% | viability increase [3] -5.84% | viability [4] 65.9% | viability [5] 60.2% | inhibition [6] -0.13% | RAM network inhibition [7] -2.54%

Cc1noc(C)c1S(=O)(=O)N(CC(=O)Nc1ccc2c(c1)OCCO2)c1ccc(C(C)C)cc1
inactive: growth inhibition [1] -19.3% | growth inhibition [2] -5.11% | viability increase [3] -5.12% | viability [4] 56.8% | viability [5] 48.7% | inhibition [6] 1.71% | RAM network inhibition [7] 1.99%

Cc1cc(C)n(C(CC(=O)N2CCc3ccccc3C2)C(=O)O)n1 (configuration not stated)
inactive: growth inhibition [1] -3.07% | growth inhibition [2] -0.04% | viability increase [3] 0.01% | viability [4] 102% | viability [5] 95.5% | inhibition [6] 0% | RAM network inhibition [7] 5.81%

CCOc1cc(C(=O)NC(C)COC)cc(OCC)c1OCC (configuration not stated)
inactive: growth inhibition [1] -4.84% | growth inhibition [2] -8.48% | viability increase [3] -2.05% | viability [4] 104% | viability [5] 104% | inhibition [6] 0.785% | RAM network inhibition [7] 0.53%

COc1ccccc1-n1c2c(cc(C(=O)N3CCC(C)CC3)c1=O)C(=O)CC(C)(C)C2
inactive: growth inhibition [1] -21.2% | growth inhibition [2] -5.49% | viability increase [3] -0.6% | viability [4] 101% | viability [5] 90.7% | inhibition [6] 0.005% | RAM network inhibition [7] 4.67%

Cn1c(=O)oc2cc(S(=O)(=O)NCCCN3CCCC3=O)ccc21
inactive: growth inhibition [1] -7.4% | growth inhibition [2] -6.43% | viability increase [3] -2.65% | viability [4] 99% | viability [5] 98.7% | inhibition [6] 0.615% | RAM network inhibition [7] 0.74%

CCOC(=O)Cn1nc(C)c(-c2ccccc2)c1N
inactive: growth inhibition [1] -23.1% | growth inhibition [2] -5.69% | viability increase [3] -1.41% | viability [4] 97.4% | viability [5] 95.2% | inhibition [6] 1.26% | RAM network inhibition [7] 2.61%

COc1ccc(C(C)(C)C)cc1NC(=O)COC(=O)c1cnc(C)cn1
inactive: growth inhibition [1] -4.5% | growth inhibition [2] -5.05% | viability increase [3] -2.09% | viability [4] 97.3% | viability [5] 94.3% | inhibition [6] 0.395% | RAM network inhibition [7] 4.9%

CCS(=O)(=O)NCc1csc(-c2ccccc2)n1
inactive: growth inhibition [1] -0.375% | growth inhibition [2] -0.625% | viability increase [3] -2% | viability [4] 89.9% | viability [5] 87.5% | inhibition [6] 0.635% | RAM network inhibition [7] 5.48%

CC(=O)c1ccc(N2CCN(C(=O)c3cc4c(-c5ccccc5F)nn(C)c4s3)CC2)cc1
inactive: growth inhibition [1] 3.9% | growth inhibition [2] 2.33% | viability increase [3] -2.9% | viability [4] 66% | viability [5] 78% | inhibition [6] 2.27% | RAM network inhibition [7] 6.5%

O=C(Nc1ccc2c(c1)OCO2)C1CCCN1C(=O)OCc1ccccc1 (configuration not stated)
inactive: growth inhibition [1] -17.8% | growth inhibition [2] -4.2% | viability increase [3] -1.45% | viability [4] 94.4% | viability [5] 93.6% | inhibition [6] 1.32% | RAM network inhibition [7] 4.12%

CC(C)(C)C1(C)OC(C(N)=O)C(C(N)=O)O1 (configuration not stated)
inactive: growth inhibition [1] -7.22% | growth inhibition [2] -1.06% | viability increase [3] 0.03% | viability [4] 98.2% | viability [5] 95.7% | inhibition [6] 0.785% | RAM network inhibition [7] 1.14%

COc1ccccc1NC(=O)NCCN1C(=O)C2C3C=CC(C3)C2C1=O (configuration not stated)
inactive: growth inhibition [1] -16.2% | growth inhibition [2] -7.88% | viability increase [3] -0.36% | viability [4] 106% | viability [5] 105% | inhibition [6] 1.71% | RAM network inhibition [7] 5.38%

COc1ccc(CN2CCCCC2C(=O)Nc2ccc(OC)c(OC)c2)cc1OC (configuration not stated)
inactive: growth inhibition [1] -10.9% | growth inhibition [2] -12.6% | viability increase [3] -1.88% | viability [4] 95.8% | viability [5] 93.3% | inhibition [6] 0.01% | RAM network inhibition [7] 0.21%

COc1cccc(C2=NOC(C(=O)N3CCN(C(=O)c4ccco4)CC3)C2)c1 (configuration not stated)
inactive: growth inhibition [1] 5% | growth inhibition [2] -4.4% | viability increase [3] -2.95% | viability [4] 95.6% | viability [5] 95.2% | inhibition [6] -0.3% | RAM network inhibition [7] 0.01%

COc1ccc(OC)c(CN2C(=O)c3ccccc3C2C(=O)NCc2cccnc2)c1 (configuration not stated)
inactive: growth inhibition [1] -6.83% | growth inhibition [2] 2.58% | viability increase [3] 0.05% | viability [4] 106% | viability [5] 97.6% | inhibition [6] 0.155% | RAM network inhibition [7] 4.09%

CCN(C(=O)COC(=O)C(Cc1ccccc1)N1C(=O)c2ccccc2C1=O)C1CCS(=O)(=O)C1 (configuration not stated)
inactive: growth inhibition [1] -4.4% | growth inhibition [2] -18.5% | viability increase [3] 0.46% | viability [4] 97.4% | viability [5] 99.5% | inhibition [6] 0.495% | RAM network inhibition [7] 2.8%

CCOC(=O)c1ccc2nc(NC(=O)C(C)C)sc2c1
inactive: growth inhibition [1] -10.9% | growth inhibition [2] -10.6% | viability increase [3] -6.61% | viability [4] 78.6% | viability [5] 80% | inhibition [6] 1.98% | RAM network inhibition [7] 0.06%

CCOC(=O)CSc1nnc(Cn2c(=O)sc3ccccc32)n1-c1ccccc1C
inactive: growth inhibition [1] -8.34% | growth inhibition [2] -6.71% | viability increase [3] -1.07% | viability [4] 96.2% | viability [5] 96% | inhibition [6] 2.26% | RAM network inhibition [7] 2.24%

Cc1cc(NCc2ccco2)nc2cc(O)ccc12
inactive: growth inhibition [1] -11.9% | growth inhibition [2] -28.8% | viability increase [3] -5.57% | viability [4] 92.7% | viability [5] 93.4% | inhibition [6] 1.35% | RAM network inhibition [7] 1.95%

Cc1cc(C)c2c(=O)[nH]n(C3CCOC(C)(C)C3)c2n1 (configuration not stated)
inactive: growth inhibition [1] -4.97% | growth inhibition [2] -0.145% | viability increase [3] -0.16% | viability [4] 107% | viability [5] 99.8% | inhibition [6] -0.37% | RAM network inhibition [7] 1.49%

CCc1c(C(C)O)oc2ccc3c(C)cc(=O)oc3c12 (configuration not stated)
inactive: growth inhibition [1] -9.42% | growth inhibition [2] 2.23% | viability increase [3] -3.86% | viability [4] 84.3% | viability [5] 82.2% | inhibition [6] 1.06% | RAM network inhibition [7] 6.56%

Cn1c(=O)[nH]c(=O)c2c1nc(NC1CCCCC1)n2CCO
inactive: growth inhibition [1] -16.7% | growth inhibition [2] -22.4% | viability increase [3] -2.15% | viability [4] 102% | viability [5] 97.9% | inhibition [6] 1.19% | RAM network inhibition [7] 3.67%

CCC1CCCCN1C(=O)CSc1nc2c(cnn2-c2ccc(C)cc2)c(=O)[nH]1 (configuration not stated)
inactive: growth inhibition [1] -3.04% | growth inhibition [2] -5.33% | viability increase [3] -3.73% | viability [4] 97.2% | viability [5] 87.1% | inhibition [6] 1.71% | RAM network inhibition [7] 6.97%

NC(=O)CC1NC(=O)c2ccccc21 (configuration not stated)
inactive: growth inhibition [1] -11.7% | growth inhibition [2] -6.05% | viability increase [3] 0.12% | viability [4] 91.7% | viability [5] 100% | inhibition [6] 1.28% | RAM network inhibition [7] 3.47%

CCOC(=O)c1[nH]c2c(c1C)C(=O)CC(c1ccc(N(C)C)cc1)C2 (configuration not stated)
inactive: growth inhibition [1] -3.69% | growth inhibition [2] -0.995% | viability increase [3] -3.6% | viability [4] 77% | viability [5] 71.7% | inhibition [6] 2.3% | RAM network inhibition [7] 1.32%

Cc1ccc(C2/C(=C(/O)c3ccc(Cl)cc3)C(=O)C(=O)N2CC2CCCO2)o1 (configuration not stated)
inactive: growth inhibition [1] -7.4% | growth inhibition [2] 12.5% | viability increase [3] -3.2% | viability [4] 95.1% | viability [5] 96.4% | inhibition [6] 0.77% | RAM network inhibition [7] -0.36%

OC(CN1c2ccccc2Sc2ccccc21)Cn1nnc2ccccc21 (configuration not stated)
inactive: growth inhibition [1] -4.44% | growth inhibition [2] -9.12% | viability increase [3] -6.85% | viability [4] 72% | viability [5] 66.2% | inhibition [6] 1.69% | RAM network inhibition [7] 10.2%

CS(=O)(=O)NCCCc1ccccc1
inactive: growth inhibition [1] -3.13% | growth inhibition [2] 9.6% | viability increase [3] -1.36% | viability [4] 96.6% | viability [5] 94.5% | inhibition [6] 0.325% | RAM network inhibition [7] -0.88%
